Measurements from different studies.
Each line is one published result; the experiments were not run side by side.

SMILES | cell line | test | setting | endpoint | value
N.N.[Cl][Pt][Cl] | MCF7 | cell growth or viability, SRB | – | EC50 | 3.6 µM
COc1cc2c3c(n(CCCN4CCOCC4)c(=O)c2cc1OC)-c1cc2c(cc1C3=O)OCO2 | P388 | cell growth or viability | 72 h | IC50 | 0.154 µg/mL
CC(C)[C@H](N)C(=O)N1CCC[C@H]1B(O)O | THP-1 | cell growth or viability, ATP luminescence | 48 h | IC50 | 0.206 µM
COc1c2c(cc3c1OCO3)[C@]13C=C[C@H](OC)C[C@@H]1[N@](C2)C[C@H]3OC(=O)c1ccoc1 | SAOS-2 | cell growth or viability, WST-1 | – | IC50 | > 10 µM
C1COCCN1.COc1ccc(/C=C\c2cc(I)c(OC)c(I)c2)cc1OP(=O)(O)O | MCF7 | cell growth or viability, SRB | 48 h | GI50 | 0.066 µg/mL
O=c1ccc2ccc3occc3c2o1 | HEp-2 | cell growth or viability, WST-1 | 48 h | IC50 | 11.5 µM
N.N.[Cl][Pt][Cl] | MCF7 | cell growth or viability, MTT | 48 h | IC50 | 14.2 µM
CCCCCCCC(=O)SCC/C=C/[C@@H]1CC(=O)NCc2nc(cs2)C2=N[C@@](C)(CS2)C(=O)N[C@@H](C(C)C)C(=O)O1 | SW-620 | cell growth or viability, resazurin | 48 h | IC50 | 0.0265 µM
CCN1C(=O)SCC1C1(OC)CC2CC(CCC(C)C=CC=CCCC(C)=CC(=O)O2)O1 (stereo not shown) | MCF7 | cell growth or viability, MTT | 72 h | IC50 | 20.6 µM
c1ccc([C@@H]2C[C@H]2NC2CCNCC2)cc1 | TF-1a | cell growth or viability, resazurin | 96 h | EC50 | 0.00155 µM
C[C@@H](O)[C@H](NC(=O)[C@H](CCCNC(=N)N)NC(=O)[C@H](CC(N)=O)NC(=O)[C@H](CC(N)=O)NC(=O)[C@@H](N)CCCNC(=N)N)C(=O)N[C@@H](CO)C(=O)NCC(=O)N[C@@H](Cc1ccccc1)C(=O)N[C@@H](CCCCN)C(=O)N[C@@H](Cc1c[nH]c2ccccc12)C(=O)O | THP-1 | cell growth or viability, ATP luminescence | 48 h | IC50 | 1.8 µM
COc1c2c(cc3c1OCO3)[C@]13C=C[C@H](OC)C[C@@H]1[N@](C2)C[C@H]3OC(=O)c1ccco1 | SAOS-2 | cell growth or viability, WST-1 | – | IC50 | > 10 µM
COc1cc2c3c(n(CCCNCCO)c(=O)c2cc1OC)-c1cc2c(cc1C3=O)OCO2 | MCF7 | cell growth or viability, SRB | – | GI50 | < 0.01 µM
C=CC(=O)Nc1cc(Nc2nccc(-c3cn(C)c4ccccc34)n2)c(OC)cc1N(C)CCN(C)C | Calu-3 | cell growth or viability | 72 h | IC50 | 0.65 µM
C/C1=C/C(=O)O[C@@H]2C[C@@H](CC[C@H](C)/C=C\C=C\CC1)O[C@@](O)([C@@H]1CSC(=O)N1)C2 | MCF7 | cell growth or viability, MTT | 72 h | IC50 | 0.48 µM
Cc1c2ccncc2c(C)c2c1[nH]c1ccccc12 | THP-1 | TNF-α release, inhibitor | 17 h, LPS-stimulated | IC50 | 1.57 µM
Cn1cncc1[C@@](N)(c1ccc(Cl)cc1)c1ccc2c(c1)c(-c1cccc(Cl)c1)cc(=O)n2C | FaDu | cell growth or viability | 72 h | IC50 | 2.73 µM
O=c1ccc2cc3ccoc3cc2o1 | HEp-2 | cell growth or viability, WST-1 | 48 h | IC50 | 20.5 µM
CC(C)[C@@H]1NC(=O)[C@H](CO)NC(=O)[C@H](CO)NC(=O)[C@H](CO)N(C)C(=O)[C@H](CC(=O)O)NC(=O)[C@H](CO)NC(=O)[C@H](Cc2ccccc2)NC(=O)CSC[C@@H](C(=O)NCC(N)=O)NC(=O)[C@H](CC(N)=O)NC(=O)[C@H](CCCNC(=N)N)NC(=O)[C@H](C)NC(=O)[C@H](Cc2ccc(-c3ccccc3)cc2)NC(=O)[C@H](CC(N)=O)NC(=O)[C@@H]2CCCN2C1=O | SJSA-1 | cell growth or viability | – | EC50 | > 30 µM
